Bioassay records: PubChem BioAssay, The Scripps Research Institute Molecular Screening Center
CHRM1 PAM: positive allosteric modulators of human M1 muscarinic receptor; CHO-K1 hM1, Fluo-8 calcium fluorescence, ACh EC20; 0% = ACh EC20, 100% = maximal ACh; activation, % at 3 µM; hit rate 0.088% among 360,000; AID 588819; in the data active means activation above about 19%, passing the limit was not always enough
Target sequence (P11229 whole entry, looked up): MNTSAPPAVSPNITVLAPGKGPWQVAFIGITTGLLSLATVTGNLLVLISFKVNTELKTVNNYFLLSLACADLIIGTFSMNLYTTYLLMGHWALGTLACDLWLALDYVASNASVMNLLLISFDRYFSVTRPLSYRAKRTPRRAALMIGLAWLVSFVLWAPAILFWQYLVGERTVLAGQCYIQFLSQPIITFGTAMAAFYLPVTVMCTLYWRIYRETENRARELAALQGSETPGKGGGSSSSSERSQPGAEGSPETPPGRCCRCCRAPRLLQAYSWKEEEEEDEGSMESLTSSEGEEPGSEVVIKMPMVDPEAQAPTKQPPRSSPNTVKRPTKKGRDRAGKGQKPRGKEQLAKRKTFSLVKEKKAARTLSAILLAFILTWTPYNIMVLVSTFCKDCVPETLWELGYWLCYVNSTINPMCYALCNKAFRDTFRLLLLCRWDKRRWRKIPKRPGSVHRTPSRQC
M1 antag: blocks human M1 muscarinic receptor; P11229; CHO-K1 hM1, Fluo-8 calcium fluorescence, ACh EC80 antagonist; inhibition, % at 3 µM; hit rate 1.3% among 360,000; AID 588852;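 active means percent inhibition above its own plate's cutoff, namely the mean of that plate's compound wells plus 3 SD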;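 further: peak over basal fluorescence ratio during 140 s after agonist addition; 0% = ACh EC80 plus DMSO and 100% = DMSO alone without agonist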
CHRM1 agonist: human M1 muscarinic receptor agonism | hit rate 0.33% among 360,000 | activation, % at 3 µM | AID 588814 | CHO-K1 hM1, Fluo-8 calcium fluorescence, agonist mode; 0% DMSO, 100% acetylcholine EC100;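 active means activation above the run's mean compound activation plus 3 SD, cut at about 16% in these data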;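 further: peak over basal fluorescence ratio within a 140 s kinetic read after compound addition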
CHRM5 agonist: agonists of human muscarinic M5 receptor (CHRM5). activation, % at 3 µM. AID 624037. hit rate 0.19% among 360,000. CHO-K1 hM5 cells, Fluo-8 calcium fluorescence; 0% DMSO wells, 100% maximal acetylcholine response;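 active means activation above the run's mean over test compounds plus 3 SD, cut at about 23% in these data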;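 further: signal is peak over basal fluorescence ratio across the kinetic read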
CHRM5 PAM: positive allosteric modulators of human muscarinic M5 receptor; hit rate 0.3% among 360,000; P08912; CHO-K1 hM5, Fluo-8 calcium, ACh EC20 PAM; 0% = ACh EC20, 100% = ACh EC100; activation, % at 3 µM;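 active means activation above the run cutoff, the mean activation of all test compounds plus 3 SD, cut at about 18% in these data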
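Assay system – human M5 receptor in CHO-K1 cells · Read-out – % activation, ACh-normalized · Technique – Fluo-8 calcium fluorescence · Dosing – single-point, 3 µM nominal · Incubation – Fluo-8 loading 80 min at 37 °C plus 30 min room temperature · Repeats – singlicate, one well per test compound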
M5 antag: blocks acetylcholine activation of human M5 receptor | CHO-hM5 cells, Fluo-8 calcium fluorescence, ACh EC80 | inhibition, % at 3 µM | hit rate 0.59% among 360,000;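 active means inhibition above a per-plate cutoff, the mean of that plate's test compounds plus 3 SD, cut at about 27% in these data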;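 further: 0% = acetylcholine EC80 with DMSO and 100% = DMSO without agonist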
An asterisk follows results filed as active. An excerpt weighted towards active compounds, which were near 2% of everything screened.

Results for CCCn1cc(CN2CCCC(C(=O)c3cccc(OC(C)C)c3)C2)c(C)n1 (stereo not given) ?
CHRM1 PAM: -27.6; M1 antag: 38.5*; CHRM1 agonist: -10.9; CHRM5 agonist: -9.2; CHRM5 PAM: -5.5; M5 antag: 15.4

Results for Cc1ccsc1C(=O)OCC(=O)NCc1cccs1 ?
CHRM1 PAM: 3.8; M1 antag: -12.2; CHRM1 agonist: -2.4; CHRM5 agonist: -0.4; CHRM5 PAM: -3.8; M5 antag: 6.1

Results for Cc1cc(/C=C2\SC(=S)N(Cc3ccco3)C2=O)c(C)n1-c1ccccc1 ?
CHRM1 PAM: -0.8; M1 antag: 5.5; CHRM1 agonist: -2.5; CHRM5 agonist: 12.0; CHRM5 PAM: 21.5*; M5 antag: 5.9

Results for CCN(Cc1cnn(C)c1)C(=O)c1ccc2nc(Cc3ccccc3F)oc2c1 ?
CHRM1 PAM: 5.9; M1 antag: -7.2; CHRM1 agonist: -0.8; CHRM5 agonist: 1.2; CHRM5 PAM: -1.7; M5 antag: 1.6

How did CCOC(=O)c1[nH]c(CN2CCN(c3ccc(OC)cc3)CC2)c(C(=O)OCC)c1C do in these assays?
CHRM1 PAM: -1.5; M1 antag: 3.3; CHRM1 agonist: 16.0*; CHRM5 agonist: 17.5; CHRM5 PAM: -1.2; M5 antag: -7.5

How did CNc1ncnc2c1ncn2[C@H]1CN(Cc2cccc3ccccc23)C[C@@H](CO)O1 do in these assays?
CHRM1 PAM: -7.1; M1 antag: -5.0; CHRM1 agonist: 2.9; CHRM5 agonist: 4.2; CHRM5 PAM: -4.3; M5 antag: 3.7

How did COc1ccc(OC)c(S(=O)(=O)NC(=O)C2(C)CCN2C(=O)c2ccco2)c1 (stereo not given) do in these assays?
CHRM1 PAM: 11.8; M1 antag: -13.2; CHRM1 agonist: -1.2; CHRM5 agonist: -0.2; CHRM5 PAM: 4.9; M5 antag: -4.3

Results for CCOc1ccc(CNC(=O)CCCC(=O)n2ncc3cc(C)ccc32)cc1 ?
CHRM1 PAM: 11.3; M1 antag: -14.2; CHRM1 agonist: -2.5; CHRM5 agonist: -0.7; CHRM5 PAM: 7.2; M5 antag: -7.7

Results for COc1ccc(Cl)cc1C(=O)Nc1ccc(OCC(=O)N2CCOCC2)cc1 ?
CHRM1 PAM: 15.7; M1 antag: -9.6; CHRM1 agonist: -0.1; CHRM5 agonist: 1.6; CHRM5 PAM: 18.3*; M5 antag: -2.4

Results for CC(=O)OCCNC(=O)c1cccnc1 ?
CHRM1 PAM: 2.3; M1 antag: -19.9; CHRM1 agonist: 0.6; CHRM5 agonist: 3.2; CHRM5 PAM: -4.9; M5 antag: 1.3

What do the screens show for `Cc1ccc(-c2ocnc2C(=O)Nc2nc(C)cs2)cc1`?
CHRM1 PAM: 10.0; M1 antag: -13.5; CHRM1 agonist: -7.4; CHRM5 agonist: -5.9; CHRM5 PAM: -1.8; M5 antag: 13.9

What do the screens show for `CN(C)CCCN(Cc1ccccc1)C(=S)Nc1cccc(C(F)(F)F)c1`?
CHRM1 PAM: -4.6; M1 antag: 6.8; CHRM1 agonist: -5.9; CHRM5 agonist: -7.4; CHRM5 PAM: -0.1; M5 antag: 0.5

What do the screens show for `O=C(NC1CC1)C1CC(=O)N(c2ccccc2)C1` (stereo not given)?
CHRM1 PAM: 9.8; M1 antag: -14.8; CHRM1 agonist: -1.9; CHRM5 agonist: -4.1; CHRM5 PAM: -8.7; M5 antag: 30.0*

What do the screens show for `Cc1ccc(-c2nc(C=Nc3cccc(C)c3)c(O)o2)cc1`?
CHRM1 PAM: 5.1; M1 antag: -10.3; CHRM1 agonist: -2.3; CHRM5 agonist: 1.5; CHRM5 PAM: 18.3*; M5 antag: -0.5

How did Cc1nnc(N2CCCC(C(=O)NCc3cccc(F)c3)C2)c2nn(-c3ccccc3)c(C)c12 (stereo not given) do in these assays?
CHRM1 PAM: -15.6; M1 antag: 29.9; CHRM1 agonist: -5.7; CHRM5 agonist: -8.1; CHRM5 PAM: 2.4; M5 antag: 10.3

Results for c1coc(CN(Cc2ccco2)c2ncnc3c2oc2ccccc23)c1 ?
CHRM1 PAM: -15.6; M1 antag: 36.6*; CHRM1 agonist: 0.2; CHRM5 agonist: 4.0; CHRM5 PAM: -22.5; M5 antag: 31.5*

What do the screens show for `Nc1ccn([C@@H]2O[C@H](C(=O)NCCCN3CCCC3=O)[C@@H](O)[C@H]2O)c(=O)n1`?
CHRM5 agonist: 1.0; CHRM5 PAM: -0.8; M5 antag: 1.1

What do the screens show for `CN(C)Cc1cc(C(F)(F)F)ccc1C(O)(c1ccccc1)c1ccccc1`?
CHRM1 PAM: -31.0; M1 antag: 101.4*; CHRM1 agonist: -7.4; CHRM5 agonist: -10.4; CHRM5 PAM: -37.6; M5 antag: 75.4*

Results for CCN(CCCNC(=O)C1CCN(S(=O)(=O)c2cccc3nonc23)CC1)Cc1ccccc1 ?
CHRM1 PAM: -19.8; M1 antag: 46.8*; CHRM1 agonist: -5.3; CHRM5 agonist: -10.8; CHRM5 PAM: -6.9; M5 antag: -5.6

What do the screens show for `CN(CCCNC(=O)c1nn(C)c2c1CS(=O)(=O)c1ccccc1-2)Cc1ccccc1`?
CHRM1 PAM: 2.0; M1 antag: -5.2; CHRM1 agonist: -3.4; CHRM5 agonist: -4.4; CHRM5 PAM: 4.4; M5 antag: -1.9

What do the screens show for `O=C(NC(=S)NNC(=O)c1ccccc1O)c1ccccc1`?
CHRM1 PAM: -6.6; M1 antag: 0.6; CHRM1 agonist: 23.6*; CHRM5 agonist: 1.4; CHRM5 PAM: -1.2; M5 antag: 10.6

Results for O=C(OCC(=O)N1CCCCCC1)c1cc(S(=O)(=O)N2CCOCC2)ccc1F ?
CHRM1 PAM: 5.9; M1 antag: -12.9; CHRM1 agonist: -6.5; CHRM5 agonist: -0.4; CHRM5 PAM: 2.0; M5 antag: 0.8

Results for N#CC1(CCCN2CCCCC2)c2ccccc2CCc2ccccc21 ?
CHRM1 PAM: -24.6; M1 antag: 67.7*; CHRM1 agonist: -5.1; CHRM5 agonist: -17.4; CHRM5 PAM: -36.0; M5 antag: 26.9

How did COC(=O)c1ccc(COC(=O)CCS(=O)(=O)c2ccc(C)cc2)cc1 do in these assays?
CHRM1 PAM: 4.7; M1 antag: -2.3; CHRM1 agonist: -5.3; CHRM5 agonist: -2.1; CHRM5 PAM: -0.6; M5 antag: 1.9

How did Cc1nnc(SCC(=O)Nc2cccc(S(=O)(=O)N(C)c3ccccc3)c2)s1 do in these assays?
CHRM1 PAM: -19.0; M1 antag: 36.0*; CHRM1 agonist: 0.7; CHRM5 agonist: 7.7; CHRM5 PAM: -17.8; M5 antag: 31.2*
